{"source": "ChEMBL document CHEMBL4732107", "about": "“Synthesis and anticancer activity evaluation of naphthalene-substituted triazole spirodienones” (Eur J Med Chem, 2021)", "key": {"[1]": {"system": "MDA-MB-231", "assay": "Antiproliferative activity against human MDA-MB-231 cells assessed as reduction in cell viability measured after 5 days by beckman coulter counting method", "format": "functional, cell-based", "details": "MDA-MB-231, 120 h"}, "[2]": {"system": "HeLa", "assay": "Antiproliferative activity against human HeLa cells assessed as reduction in cell viability measured after 5 days by beckman coulter counting method", "format": "functional, cell-based", "details": "120 h"}, "[3]": {"system": "A549", "assay": "Antiproliferative activity against human A549 cells assessed as reduction in cell viability measured after 5 days by beckman coulter counting method", "format": "functional, cell-based", "details": "A549, 120 h", "procedure,_shortened": "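Cells kept in DMEM with 10% FBS, 4 mM glutamine, 1 mM sodium pyruvate, penicillin/streptomycin and amphotericin, at 37 °C in 5% CO2. Seeded at 20,000 per well, then exposed to 5 concentrations for 5 days, with DMSO as vehicle. Viable cells counted on a cell viability analyzer. Viability expressed as treated/vehicle count, and IC50 taken from dose-response curves.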"}, "[4]": {"system": "MDA-MB-231", "assay": "Cell cycle arrest in human MDA-MB-231 cells assessed as accumulation at S phase at 1 uM measured after 24 hrs by propidium iodide staining based flow cytometry (reference value: 19.84%)", "format": "functional"}, "[5]": {"system": "MDA-MB-231", "assay": "Induction of apoptosis in human MDA-MB-231 cells measured after 24 hrs by annexin V-FITC/propidium iodide staining based flow cytometry", "format": "functional, cell-based", "details": "dose 0.1-1 µM"}, "[6]": {"system": "MDA-MB-231", "assay": "Induction of apoptosis in human MDA-MB-231 cells assessed as viable cells at 0.1 uM measured after 24 hrs by annexin V-FITC/propidium iodide staining based flow cytometry (reference value: 90.9%)", "format": "functional", "details": "read-out: Activity"}, "[7]": {"system": "MDA-MB-231", "assay": "Induction of apoptosis in human MDA-MB-231 cells assessed as early apoptotic cells at 0.1 uM measured after 24 hrs by annexin V-FITC/propidium iodide staining based flow cytometry (reference value: 1.49%)", "format": "functional"}, "[8]": {"system": "MDA-MB-231", "assay": "Induction of apoptosis in human MDA-MB-231 cells assessed as late apoptotic cells at 0.1 uM measured after 24 hrs by annexin V-FITC/propidium iodide staining based flow cytometry (reference value: 2.84%)", "format": "functional"}, "[9]": {"system": "MDA-MB-231", "assay": "Induction of apoptosis in human MDA-MB-231 cells assessed as early apoptotic cells at 1 uM measured after 24 hrs by annexin V-FITC/propidium iodide staining based flow cytometry (reference value: 1.49%)", "format": "functional"}, "[10]": {"system": "MDA-MB-231", "assay": "Induction of apoptosis in human MDA-MB-231 cells assessed as late apoptotic cells at 1 uM measured after 24 hrs by annexin V-FITC/propidium iodide staining based flow cytometry (reference value: 2.84%)", "format": "functional"}, "[11]": {"system": "MDA-MB-231", "assay": "Induction of apoptosis in human MDA-MB-231 cells assessed as necrotic cells at 1 uM measured after 24 hrs by annexin V-FITC/propidium iodide staining based flow cytometry (reference value: 4.74%)", "format": "functional"}, "[12]": {"assay": "Acute toxicity in ip dosed Kunming mouse administered as single dose", "format": "organism-based", "details": "in vivo", "procedure,_shortened": "(§1)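 Kunming mice in four groups (n = 8, half male, half female) got one intraperitoneal dose of 10, 20 or 40 mg/kg, or vehicle. Body weights were recorded daily after dosing. Eyes, skin and fur were checked for clinical signs. Mortality was recorded. Mice were dissected to look for ascites and to assess liver volume.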"}, "[13]": {"assay": "Acute toxicity in Kunming mouse assessed as clinical change in skin at 40 mg/kg, ip administered as single dose", "format": "organism-based", "details": "in vivo", "procedure,_shortened": "as §1"}, "[14]": {"assay": "Acute toxicity in Kunming mouse assessed as development of ascites at 40 mg/kg, ip administered as single dose", "format": "organism-based", "details": "in vivo", "procedure,_shortened": "as §1"}, "[15]": {"assay": "Acute toxicity in Kunming mouse assessed as decrease in liver volume at 40 mg/kg, ip administered as single dose", "format": "organism-based", "details": "in vivo", "procedure,_shortened": "as §1"}, "[16]": {"system": "4T1", "assay": "Antitumor activity against mouse 4T1 cells implanted in mouse assessed as reduction in tumor weight at 1 to 2 mg/kg, ip administered daily for 12 days", "format": "functional, organism-based", "details": "dose 1-2 mg/kg, time 12.0 day", "procedure,_shortened": "(§2)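 Mice bearing orthotopic 4T1 tumors were randomized into 4 groups (n = 6) once tumors reached about 100 mm2. Groups received vehicle, test compound at 1 or 2 mg/kg, or doxorubicin at 1 mg/kg, given i.p. every day. Body weight and tumor volume were recorded daily. Tumors were excised and weighed at the end, and inhibition was calculated against the saline control.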"}, "[17]": {"system": "4T1", "assay": "Antitumor activity against mouse 4T1 cells implanted in mouse assessed as tumor growth inhibition at 1 mg/kg, ip administered daily for 12 days relative to control", "format": "functional", "details": "4T1, ip, 288 h, time 12 day, read-out: TGI", "procedure,_shortened": "as §2"}, "[18]": {"system": "4T1", "assay": "Antitumor activity against mouse 4T1 cells implanted in mouse assessed as tumor growth inhibition at 2 mg/kg, ip administered daily for 12 days relative to control", "format": "functional", "details": "4T1, ip, 288 h, time 12 day, read-out: TGI", "procedure,_shortened": "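Orthotopic 4T1 tumor-bearing mice were randomized into four groups (n = 6) once tumors reached about 100 mm2. Groups received vehicle (saline), test compound at 1 or 2 mg/kg, or doxorubicin 1 mg/kg, all intraperitoneally every day. Tumor volume and body weight were measured daily. Inhibition ratio was computed against saline at study end, and tumors were weighed.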"}, "[19]": {"assay": "Toxicity in mouse implanted with mouse 4T1 cells assessed as change in body weight at 1 to 2 mg/kg, ip administered daily for 12 days measured daily during compound dosing", "format": "organism-based", "details": "in vivo, 288 h, dose 1-2 mg/kg, time 12 day", "procedure,_shortened": "as §2"}, "[20]": {"assay": "Toxicity in mouse implanted with mouse 4T1 cells assessed as increase in liver size at 2 mg/kg, ip administered daily for 12 days measured post last dose", "format": "organism-based", "details": "in vivo, 288 h, time 12 day", "procedure,_shortened": "(§3)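 Orthotopic 4T1-bearing mice (n = 6 per group) were dosed i.p. daily with vehicle, compound at 1 or 2 mg/kg, or doxorubicin at 1 mg/kg. At the end of treatment, tumors and major organs (liver, spleen) were harvested and photographed. Sections were H&E stained and examined by microscope.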"}, "[21]": {"assay": "Toxicity in mouse implanted with mouse 4T1 cells assessed as extramedullary hematopoiesis in spleen at 2 mg/kg, ip administered daily for 12 days measured post last dose by H and E staining based microscopic analysis", "format": "organism-based", "details": "in vivo, 288 h, time 12 day", "procedure,_shortened": "as §3"}, "[22]": {"assay": "Toxicity in mouse implanted with mouse 4T1 cells assessed as extramedullary hematopoiesis in liver at 2 mg/kg, ip administered daily for 12 days measured post last dose by H and E staining based microscopic analysis", "format": "organism-based", "details": "in vivo, 288 h, time 12 day", "procedure,_shortened": "as §3"}, "[23]": {"target": "T1, Aurora kinase A (Homo sapiens, UniProt O14965)", "T1 sequence (O14965 whole entry)": "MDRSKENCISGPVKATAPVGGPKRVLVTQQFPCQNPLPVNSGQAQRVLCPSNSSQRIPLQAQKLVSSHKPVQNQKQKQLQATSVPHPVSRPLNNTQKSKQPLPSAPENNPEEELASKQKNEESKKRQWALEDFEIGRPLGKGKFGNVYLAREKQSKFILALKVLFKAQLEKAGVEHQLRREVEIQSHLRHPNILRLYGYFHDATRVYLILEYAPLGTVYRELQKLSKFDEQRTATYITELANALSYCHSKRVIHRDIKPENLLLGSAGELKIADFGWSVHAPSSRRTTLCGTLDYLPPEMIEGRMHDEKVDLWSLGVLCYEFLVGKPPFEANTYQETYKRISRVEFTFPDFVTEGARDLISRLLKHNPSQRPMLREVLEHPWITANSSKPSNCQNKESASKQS", "assay": "Inhibition of AURKA (unknown origin)", "procedure,_shortened": "(§4)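 Kinase inhibition was measured in two independent repeats, and IC50 is reported as their average with SD.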"}, "[24]": {"target": "Mitogen-activated protein kinase 10 (Homo sapiens, UniProt P53779)", "sequence (P53779 whole entry)": "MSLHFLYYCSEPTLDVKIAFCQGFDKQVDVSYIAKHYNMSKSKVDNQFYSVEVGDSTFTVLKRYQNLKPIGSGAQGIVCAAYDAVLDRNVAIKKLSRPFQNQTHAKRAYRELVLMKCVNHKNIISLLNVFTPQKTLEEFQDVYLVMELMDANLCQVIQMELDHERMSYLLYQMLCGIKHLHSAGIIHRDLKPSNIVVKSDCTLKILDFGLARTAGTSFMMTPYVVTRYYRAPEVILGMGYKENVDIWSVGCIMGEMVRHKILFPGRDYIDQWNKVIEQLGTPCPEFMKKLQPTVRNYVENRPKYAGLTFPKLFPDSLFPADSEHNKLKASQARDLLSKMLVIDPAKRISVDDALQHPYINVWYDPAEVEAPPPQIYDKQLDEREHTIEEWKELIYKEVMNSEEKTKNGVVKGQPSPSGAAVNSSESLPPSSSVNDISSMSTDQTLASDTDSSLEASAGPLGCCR", "assay": "Inhibition of MAPK10 (unknown origin)", "procedure,_shortened": "as §4"}, "[25]": {"target": "Tyrosine-protein kinase JAK2 (Homo sapiens, UniProt O60674)", "sequence (O60674 whole entry)": "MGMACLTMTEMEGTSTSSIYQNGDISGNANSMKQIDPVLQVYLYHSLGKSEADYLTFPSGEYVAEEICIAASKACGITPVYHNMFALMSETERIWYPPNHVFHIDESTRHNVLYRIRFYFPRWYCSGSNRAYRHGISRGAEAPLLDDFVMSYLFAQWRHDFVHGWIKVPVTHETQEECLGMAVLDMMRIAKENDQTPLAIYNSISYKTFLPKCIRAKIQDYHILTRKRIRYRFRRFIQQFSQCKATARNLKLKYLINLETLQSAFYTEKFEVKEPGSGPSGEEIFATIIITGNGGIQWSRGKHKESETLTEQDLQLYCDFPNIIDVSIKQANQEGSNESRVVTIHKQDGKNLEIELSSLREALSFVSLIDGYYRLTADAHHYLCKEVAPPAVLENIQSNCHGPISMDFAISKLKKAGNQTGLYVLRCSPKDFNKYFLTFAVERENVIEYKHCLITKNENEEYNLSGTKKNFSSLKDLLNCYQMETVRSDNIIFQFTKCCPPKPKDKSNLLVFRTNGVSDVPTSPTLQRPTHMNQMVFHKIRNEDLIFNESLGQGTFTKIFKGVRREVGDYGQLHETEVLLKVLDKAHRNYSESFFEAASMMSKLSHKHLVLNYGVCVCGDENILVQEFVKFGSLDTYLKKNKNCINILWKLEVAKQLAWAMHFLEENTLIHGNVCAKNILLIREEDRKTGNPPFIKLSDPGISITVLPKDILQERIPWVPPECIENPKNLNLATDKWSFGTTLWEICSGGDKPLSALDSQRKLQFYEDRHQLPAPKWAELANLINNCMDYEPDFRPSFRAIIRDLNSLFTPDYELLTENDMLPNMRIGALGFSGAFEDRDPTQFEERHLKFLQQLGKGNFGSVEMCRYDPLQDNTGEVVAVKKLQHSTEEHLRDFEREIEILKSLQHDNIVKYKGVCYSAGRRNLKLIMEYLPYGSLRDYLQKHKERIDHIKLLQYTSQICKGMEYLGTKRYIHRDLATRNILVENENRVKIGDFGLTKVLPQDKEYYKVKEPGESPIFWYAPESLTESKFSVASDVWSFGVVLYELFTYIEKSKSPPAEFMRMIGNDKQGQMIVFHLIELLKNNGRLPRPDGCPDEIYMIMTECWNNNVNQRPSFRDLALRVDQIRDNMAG", "assay": "Inhibition of JAK2 (unknown origin)", "procedure,_shortened": "as §4"}}, "note": "The source made the active and inactive calls. The rule behind the calls is not given here.", "data": [{"compound": "O=C1C=CC2(C=C1)OCC(=O)N2c1nc(-c2cccc3ccccc23)nn1-c1ccccc1", "values": [{"measurement": "IC50", "setting": "[1]", "result": 50, "unit": "nM"}, {"measurement": "IC50", "setting": "[2]", "result": 70, "unit": "nM"}, {"measurement": "IC50", "setting": "[3]", "result": 80, "unit": "nM"}, {"measurement": "Activity", "setting": "[4]", "result": 36.99, "unit": "%"}, {"measurement": "Activity", "setting": "[5]", "result": "Dose-dependent effect"}, {"measurement": "viability at 0.1 µM", "setting": "[6]", "result": 90.8, "unit": "%"}, {"measurement": "Activity", "setting": "[7]", "result": 1.32, "unit": "%"}, {"measurement": "Activity", "setting": "[8]", "result": 2.69, "unit": "%"}, {"measurement": "Activity", "setting": "[9]", "result": 22.2, "unit": "%"}, {"measurement": "Activity", "setting": "[10]", "result": 29, "unit": "%"}, {"measurement": "Activity", "setting": "[11]", "result": 13.1, "unit": "%"}, {"measurement": "MTD", "setting": "[12]", "result": "> 40", "unit": "mg/kg"}, {"measurement": "Activity", "setting": "[13]", "result": "Non-Toxic"}, {"measurement": "Activity", "setting": "[14]", "result": "Toxic"}, {"measurement": "Activity", "setting": "[15]", "result": "Toxic"}, {"measurement": "Activity", "setting": "[16]", "result": "Active"}, {"measurement": "inhibition in vivo at 1 mg/kg", "setting": "[17]", "result": 18.2, "unit": "%"}, {"measurement": "inhibition in vivo at 2 mg/kg", "setting": "[18]", "result": 38.8, "unit": "%"}, {"measurement": "Activity", "setting": "[19]", "result": "Non-Toxic"}, {"measurement": "Activity", "setting": "[20]", "result": "Toxic"}, {"measurement": "Activity", "setting": "[21]", "result": "Toxic"}, {"measurement": "Activity", "setting": "[22]", "result": "Toxic"}, {"measurement": "IC50", "setting": "[23]", "result": "> 100000", "unit": "nM"}, {"measurement": "IC50", "setting": "[24]", "result": "> 100000", "unit": "nM"}, {"measurement": "IC50", "setting": "[25]", "result": 59000, "unit": "nM"}]}]}
